Published values gathered from unrelated publications.
Compare with care: the assays were run in different laboratories.
Read-out: cell growth or viability

COc1cc(C2Oc3cc([C@H]4Oc5cc(O)cc(O)c5C(=O)[C@@H]4O)ccc3OC2CO)ccc1O (stereo partly shown)  IC50 (Hep3B; CCK-8; 72 h): 7.21 µM
CN1CCN(Cc2ccc(Nc3ncc(Cl)c(Nc4ccccc4S(=O)(=O)N(C)C)n3)cc2)CC1  IC50 (PSN1): 0.006 µM
CN1CCN(CC(=O)Nc2cccc(C(=O)Nc3ccc4[nH]ncc4c3)c2)CC1  IC50 (KM12; ATP luminescence; 72 h): > 50 µM
O=C(N/N=C1\C(=O)N(c2ccccc2)c2ccccc21)c1cc2ccccc2[nH]1  IC50 (ZR75): 1.32 µM
Cc1cc(Nc2ncc(Cl)c(Nc3ccccc3S(=O)(=O)C(C)C)n2)c(OC(C)C)cc1C1CCNCC1  IC50 (Rh41; 72 h): 0.35 µM
CCC(C(=O)COc1c(F)c(F)cc(F)c1F)n1cc([C@@](C)(NCc2ccc3ncccc3c2)C2CCC2)nn1 (mixture of isomers)  IC50 (BESM; 72 h): > 10 µM
O=C(Nc1ccc2[nH]ncc2c1)c1cccc(NC(=S)Nc2ccc(C(F)(F)F)cc2)c1  IC50 (KM12; ATP luminescence; 72 h): 23.1 µM
CCCCC(C(=O)COc1c(F)c(F)cc(F)c1F)n1cc([C@@](C)(NCc2ccc3ncccc3c2)C2CC2)nn1 (stereo partly shown)  IC50 (BESM; 72 h): > 10 µM
O=C(Nc1ccc(Cl)cc1)Nc1cccc(C(=O)Nc2ccc3[nH]ncc3c2)c1  IC50 (KM12; ATP luminescence; 72 h): > 50 µM
CC(=O)O[C@H]1C(=O)[C@@]2(C)[C@H]([C@H](OC(=O)c3ccccc3)[C@]3(O)C[C@H](OC(=O)[C@H](O)[C@@H](NC(=O)c4ccccc4)c4ccccc4)C(C)=C1C3(C)C)[C@]1(OC(C)=O)CO[C@@H]1C[C@@H]2O  IC50 (COR-L23; SRB): 0.0021 µM
CCCCC(C(=O)COc1c(F)c(F)cc(F)c1F)n1cc([C@@](C)(NCc2ccc3ncccc3c2)C2CCC2)nn1 (stereo partly shown)  IC50 (BESM; 72 h): > 10 µM
O=C(O)CCCc1ccccc1  IC50 (PSN1; MTT; 72 h): > 50 µM
CN1C(=O)/C(=N\NC(=O)c2cc3ccccc3[nH]2)c2cc(Cl)ccc21  IC50 (ZR75): 0.84 µM
CC(=O)Oc1ccc2c(c1)C(C)=CC(C)(C)N2Cc1ccccc1  IC50 (Hep3B; MTT; 72 h): 8 µM
O=C1Nc2ccccc2/C1=N/NC(=O)c1cc2ccccc2[nH]1  IC50 (ZR75): 22.7 µM
CCCCC(C(=O)COc1c(F)c(F)cc(F)c1F)n1cc([C@](C)(CC(C)C)NCc2ccc3ncccc3c2)nn1 (stereo partly shown)  IC50 (BESM; 72 h): > 10 µM
COc1cc(Nc2nccc(-c3cnn4nc(OC)ccc34)n2)cc(C(F)(F)F)c1  IC50 (NCI-H2110; ATP luminescence): 0.63 µM
O=C1Nc2ccc(Cl)cc2/C1=N/NC(=O)c1cc2ccccc2[nH]1  IC50 (ZR75): 18 µM
O=C1NC(=NCc2cccs2)S/C1=C\c1ccc2ncccc2c1  IC50 (SR): 0.372 µM
O=C(Nc1ccc2[nH]ncc2c1)c1cccc(NC(=O)c2cc(C(F)(F)F)ccc2F)c1  IC50 (KM12; ATP luminescence; 72 h): 26.8 µM
CN1C(=O)/C(=N\NC(=O)c2cc3ccccc3[nH]2)c2cc(F)ccc21  IC50 (ZR75): 4.31 µM
O=C(Nc1cccc(C(=O)Nc2ccc3[nH]ncc3c2)c1)Nc1ccccc1F  IC50 (KM12; ATP luminescence; 72 h): 48.3 µM
COc1cc2nccc(Oc3ccc(NC(=O)C4(C(=O)Nc5ccc(F)cc5)CC4)cc3)c2cc1OC  IC50 (Rh41; 72 h): 2.4 µM
O=C(Nc1ccccc1)Nc1cccc(C(=O)Nc2ccc3[nH]ncc3c2)c1  IC50 (KM12; ATP luminescence; 72 h): > 50 µM
O=C(/C=C/C=C/c1ccc2c(c1)OCO2)N1CCCCC1  IC50 (COR-L23; SRB): 74.8 µM
C[C@@H](Oc1cc(-c2cnn(C3CCNCC3)c2)cnc1N)c1c(Cl)ccc(F)c1Cl  IC50 (Rh41; 72 h): 0.45 µM
O=C(Nc1cccc(F)c1)Nc1cccc(C(=O)Nc2ccc3[nH]ncc3c2)c1  IC50 (KM12; ATP luminescence; 72 h): 41.5 µM
C[C@H]1[C@@H](O)O[C@@H]2O[C@@]3(C)CC[C@H]4[C@H](C)CC[C@@H]1[C@@]24OO3  IC50 (Hep3B; CCK-8; 48 h): > 50 µM
CC(C)C[C@H](NC(=O)[C@H](Cc1ccccc1)NC(=O)c1cnccn1)B(O)O  IC50 (NCI-H2110; ATP luminescence): 0.017 µM
O=C1Nc2ccc(Br)cc2/C1=N/NC(=O)c1cc2ccccc2[nH]1  IC50 (ZR75): 21.9 µM
O=C(Nc1cccc(C(=O)Nc2ccc3[nH]ncc3c2)c1)Nc1cccc(C(F)(F)F)c1  IC50 (KM12; ATP luminescence; 72 h): 39.5 µM
